Test results published in PubChem BioAssay AID504405 (Broad Institute, 2011).
Records with an inconclusive call do not appear. Calls of active or inactive are those of the source.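 The calls were made as follows: active = fitted curve crosses 10% of positive-control caspase signal within tested doses in every repeat test; inconclusive = repeat tests disagree, or any test inconclusive; inactive = the rest.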

Key:
[1] = system: wild-type MEF caspase activation, CaspaseGlo luminescence, 3 h; experiment: caspase activation in parental wild-type MEFs, dose response, counter-screen for A1 inhibitor project, cell-based, wild-type MEF, CaspaseGlo luminescence, dry powder, set 3 (AID 504405)
How it was run: (§1)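 Material: wild-type mouse embryonic fibroblasts, unprimed, not A1-dependent; amount: 2500 cells per well; buffer or medium: RPMI-1640 growth medium with 10% FBS; compound dosing: pin-transferred compound; timing: 3 h compound at 37 °C, 1 h CaspaseGlo at RT; technique: CaspaseGlo luminescence; measure: caspase activation as toxicity flag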

[2] = as above; conditions: wild-type MEF caspase activation, CaspaseGlo luminescence, 3 h; at 35 µM (top of the series)
How it was run: as §1

O=c1c([N+](=O)[O-])c(Cl)c2ccccc2n1Cc1ccccc1
AC10 [1]: 11.8 µM

CCn1c(=O)c([N+](=O)[O-])c(Sc2ccc(C)cc2)c2ccccc21
caspase activation [2]: 0.226% (inactive)

Cc1ccc(S(=O)(=O)c2c([N+](=O)[O-])c(=O)n(C)c3ccccc23)cc1
caspase activation [2]: -0.89% (inactive)

C/C(=N\Nc1nc(N2CCCCC2)nc(N2CCCCC2)n1)c1ccc(F)cc1
caspase activation [2]: 0.38% (inactive)

Cc1ccc(Sc2c([N+](=O)[O-])c(=O)n(C)c3ccccc23)cc1
caspase activation [2]: 5.89% (inactive)

COCCn1c(=O)c(Sc2ccc(C)cc2)c(Sc2ccc(C)cc2)c2ccccc21
caspase activation [2]: 0.603% (inactive)

CCn1c(=O)c(Sc2ccc(C)cc2)c(Sc2ccc(C)cc2)c2ccccc21
caspase activation [2]: 0.52% (inactive)

Cc1ccc(Sc2c(Sc3ccc(C)cc3)c3ccccc3n(Cc3ccccc3)c2=O)cc1
caspase activation [2]: 0.126% (inactive)

COc1nc2ccccc2c(Cl)c1[N+](=O)[O-]
caspase activation [2]: 6.45% (inactive)

COc1c([N+](=O)[O-])c(=O)n(C)c2ccccc12
caspase activation [2]: 0.426% (inactive)

COCCn1c(=O)c([N+](=O)[O-])c(Cl)c2ccccc21
caspase activation [2]: -0.545% (inactive)

Cn1c(=O)c([N+](=O)[O-])c(S(C)(=O)=O)c2ccccc21
caspase activation [2]: -0.856% (inactive)

COc1ccc(CCNc2nc(N3CCOCC3)nc(N3CCOCC3)n2)cc1OC
caspase activation [2]: 0.145% (inactive)

Cc1ccc(Sc2c(Sc3ccc(C)cc3)c3ccccc3n(C)c2=O)cc1
caspase activation [2]: 0.922% (inactive)

O=c1[nH]c2ccccc2c(O)c1[N+](=O)[O-]
caspase activation [2]: 0.522% (inactive)

O=C(COc1ccc(Cl)cc1Cl)NNc1nc(N2CCOCC2)nc(N2CCOCC2)n1
caspase activation [2]: -0.598% (inactive)

Cn1c(=O)c(Sc2ccccn2)c(Sc2ccccn2)c2ccccc21
caspase activation [2]: 0.793% (inactive)

COc1ccc(N2CCN(c3nc(NCCc4ccc(OC)c(OC)c4)nc(N4CCOCC4)n3)CC2)cc1
caspase activation [2]: 0.165% (inactive)

COc1ccc(CCNc2nc(N3CCCC3)nc(N3CCCC3)n2)cc1OC
caspase activation [2]: -0.327% (inactive)

COc1nc2ccccc2c(Sc2ccc(C)cc2)c1[N+](=O)[O-]
caspase activation [2]: 0.723% (inactive)
